Experimental data: ChEMBL document CHEMBL2396586, “Discovery of non-LBD inhibitor for androgen receptor by structure-guide design” (Bioorg Med Chem Lett, 2013)

Experiments:
Androgen receptor = target: T1, Androgen receptor (Homo sapiens, UniProt P10275); experiment: Inhibition of androgen receptor in human LNCAP cells after 1 day by luciferase reporter gene assay; format: cell-based
T1 sequence (P10275 whole entry): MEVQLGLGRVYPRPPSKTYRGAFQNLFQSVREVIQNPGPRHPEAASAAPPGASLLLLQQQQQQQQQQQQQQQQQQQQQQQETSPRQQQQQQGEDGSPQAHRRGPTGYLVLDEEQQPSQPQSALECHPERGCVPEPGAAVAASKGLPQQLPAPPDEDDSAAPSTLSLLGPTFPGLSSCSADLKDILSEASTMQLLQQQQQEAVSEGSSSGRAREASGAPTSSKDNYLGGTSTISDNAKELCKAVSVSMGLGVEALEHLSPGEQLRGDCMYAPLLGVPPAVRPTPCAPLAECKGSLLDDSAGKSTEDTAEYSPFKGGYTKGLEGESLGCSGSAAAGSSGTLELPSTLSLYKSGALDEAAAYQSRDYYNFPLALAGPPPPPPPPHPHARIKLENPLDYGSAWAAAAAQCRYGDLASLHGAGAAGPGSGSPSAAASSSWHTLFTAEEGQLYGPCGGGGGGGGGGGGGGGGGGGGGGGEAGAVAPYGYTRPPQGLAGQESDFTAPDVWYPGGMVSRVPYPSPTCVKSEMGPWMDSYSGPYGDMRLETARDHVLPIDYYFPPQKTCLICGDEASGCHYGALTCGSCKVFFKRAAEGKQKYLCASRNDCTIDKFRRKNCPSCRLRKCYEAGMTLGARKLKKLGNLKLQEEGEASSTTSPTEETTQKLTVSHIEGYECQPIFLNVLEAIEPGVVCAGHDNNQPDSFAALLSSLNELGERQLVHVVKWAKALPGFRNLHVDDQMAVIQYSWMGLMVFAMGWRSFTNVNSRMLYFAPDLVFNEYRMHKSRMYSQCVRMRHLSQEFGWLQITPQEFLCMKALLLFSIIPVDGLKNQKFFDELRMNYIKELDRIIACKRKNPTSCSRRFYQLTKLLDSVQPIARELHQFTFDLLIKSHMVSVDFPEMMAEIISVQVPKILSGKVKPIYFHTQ

LNCaP = experiment: Cytotoxicity against human LNCAP cells assessed as cell viability after 2 days by cell counting method; format: functional, cell-based; settings: 48 h
How it was run: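 LNCap cells were grown in RPMI1640 with 10% FBS and penicillin/streptomycin at 37 °C in 5% CO2. They were seeded at 4 × 10³ cells/well, left 24 h, then exposed to compounds for 2 days. Viability was read by CCK-8 absorbance, in triplicate.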

[1] = Oral bioavailability in Sprague-Dawley rat at 2.5 mg/kg; format: ADME, organism-based; settings: in vivo
How it was run: (§1)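 Male Sprague-Dawley rats, n = 3 per route, were given 2.5 mg/kg by either intravenous or oral dosing. Plasma concentration–time profiles were followed, and PK parameters were derived from them, with AUC taken over 0–72 h and also to infinity.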

[2] = Mean residence time in Sprague-Dawley rat at 2.5 mg/kg, po; format: ADME, organism-based; design: dose 2.5 mg/kg, route oral; settings: in vivo; how it was run: as §1
[3] = Mean residence time in Sprague-Dawley rat at 2.5 mg/kg, iv; format: ADME, organism-based; design: dose 2.5 mg/kg, route intravenous; settings: in vivo; how it was run: as §1
[4] = Volume of distribution at steady state in Sprague-Dawley rat at 2.5 mg/kg, iv; format: ADME, organism-based; design: dose 2.5 mg/kg, route intravenous; settings: in vivo, read-out: Vdss; how it was run: as §1
[5] = Blood clearance in Sprague-Dawley rat at 2.5 mg/kg, iv; format: ADME, organism-based; design: dose 2.5 mg/kg, route intravenous; how it was run: as §1
[6] = AUC (0 to infinity) in Sprague-Dawley rat at 2.5 mg/kg, po; format: ADME, organism-based; design: time infinity, dose 2.5 mg/kg, route oral; settings: plasma; how it was run: as §1
[7] = AUC (0 to infinity) in Sprague-Dawley rat at 2.5 mg/kg, iv; format: ADME, organism-based; design: time infinity, dose 2.5 mg/kg, route intravenous; settings: plasma; how it was run: as §1
[8] = AUC (0 to 72 hrs) in Sprague-Dawley rat at 2.5 mg/kg, po; format: ADME, organism-based; design: time < 72 hr, dose 2.5 mg/kg, route oral; settings: plasma; how it was run: as §1
[9] = AUC (0 to 72 hrs) in Sprague-Dawley rat at 2.5 mg/kg, iv; format: ADME, organism-based; design: time < 72 hr, dose 2.5 mg/kg, route intravenous; settings: plasma; how it was run: as §1
[10] = Elimination half life in Sprague-Dawley rat at 2.5 mg/kg, po; format: ADME, organism-based; design: dose 2.5 mg/kg, route oral; settings: in vivo, read-out: beta t1/2 (converted); how it was run: as §1
[11] = Elimination half life in Sprague-Dawley rat at 2.5 mg/kg, iv; format: ADME, organism-based; design: dose 2.5 mg/kg, route intravenous; settings: in vivo, read-out: beta t1/2 (converted); how it was run: as §1
[12] = Cmax in Sprague-Dawley rat at 2.5 mg/kg, po; format: ADME, organism-based; design: dose 2.5 mg/kg, route oral; settings: in vivo; how it was run: as §1
[13] = Tmax in Sprague-Dawley rat at 2.5 mg/kg, po; format: ADME, organism-based; design: dose 2.5 mg/kg, route oral; settings: in vivo; how it was run: as §1
CYP2D6 = CYP2D6 (Homo sapiens, UniProt P10635); experiment: Inhibition of CYP2D6 (unknown origin) at 10 uM relative to control; format: ADME
CYP3A4 = CYP3A4 (Homo sapiens, UniProt P08684); experiment: Inhibition of human recombinant CYP3A4 using dibenzylfluorescein as substrate at 10 uM preincubated for 20 mins prior to enzyme/substrate addition measured after 20 mins by fluorometric assay relative to control; format: ADME; settings: recombinant CYP3A4, probe dibenzylfluorescein
How it was run: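 Vivid fluorometric kit. Compounds were in acetonitrile, with an acetonitrile vehicle control. NADP-regenerating system (1.0 mM NADP+, 3.3 mM glucose-6-phosphate, 3.3 mM MgCl2, 0.4 U/mL G6PDH in 10 mM KPO4, pH 8.0) was preincubated with compound at 37 °C for 20 min. Then 0.5 pmol recombinant human CYP3A4 plus dibenzylfluorescein was added, 20 min, and the reaction was stopped. Background had enzyme/substrate added after the stop. Fluorescein read at ex 485/em 530 nm.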

[14] = Permeability of the compound at pH 7.4 at 500 uM after 16 hrs by PAMPA; format: ADME; settings: pH 7.4, 16 h
How it was run: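 PAMPA: the donor solution was diluted from a 1 mM DMSO stock into system buffer at pH 7.4. Lipid solution was applied to each filter membrane, and the receiver side held acceptor sink buffer. The plates were incubated 16 h at room temperature. Donor and receiver sides were analysed by UV spectrometry, and donor initial concentration was also measured.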

[15] = Octanol-water partition coefficient, log P of the compound by pH-metric method; format: physicochemical
[16] = Metabolic stability in rat liver microsomes assessed as compound remaining at […] after 1 hr; format: ADME, Microsome; settings: read-out: Stability

Chain of CYP3A4 (P08684 whole entry): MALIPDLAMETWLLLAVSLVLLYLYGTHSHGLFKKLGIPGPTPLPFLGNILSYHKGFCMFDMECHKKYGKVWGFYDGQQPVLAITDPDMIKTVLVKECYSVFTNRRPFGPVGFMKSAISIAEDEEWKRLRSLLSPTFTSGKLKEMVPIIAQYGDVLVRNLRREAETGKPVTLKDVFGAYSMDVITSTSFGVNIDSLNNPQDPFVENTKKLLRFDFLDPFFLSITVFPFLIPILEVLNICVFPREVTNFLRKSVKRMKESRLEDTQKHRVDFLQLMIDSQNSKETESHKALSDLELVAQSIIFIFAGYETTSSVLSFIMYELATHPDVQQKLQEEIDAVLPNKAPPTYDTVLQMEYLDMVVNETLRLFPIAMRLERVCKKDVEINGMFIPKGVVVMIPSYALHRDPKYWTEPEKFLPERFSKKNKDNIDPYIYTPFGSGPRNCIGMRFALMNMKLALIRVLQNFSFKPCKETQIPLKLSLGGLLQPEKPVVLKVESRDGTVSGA
Chain of CYP2D6 (P10635 whole entry): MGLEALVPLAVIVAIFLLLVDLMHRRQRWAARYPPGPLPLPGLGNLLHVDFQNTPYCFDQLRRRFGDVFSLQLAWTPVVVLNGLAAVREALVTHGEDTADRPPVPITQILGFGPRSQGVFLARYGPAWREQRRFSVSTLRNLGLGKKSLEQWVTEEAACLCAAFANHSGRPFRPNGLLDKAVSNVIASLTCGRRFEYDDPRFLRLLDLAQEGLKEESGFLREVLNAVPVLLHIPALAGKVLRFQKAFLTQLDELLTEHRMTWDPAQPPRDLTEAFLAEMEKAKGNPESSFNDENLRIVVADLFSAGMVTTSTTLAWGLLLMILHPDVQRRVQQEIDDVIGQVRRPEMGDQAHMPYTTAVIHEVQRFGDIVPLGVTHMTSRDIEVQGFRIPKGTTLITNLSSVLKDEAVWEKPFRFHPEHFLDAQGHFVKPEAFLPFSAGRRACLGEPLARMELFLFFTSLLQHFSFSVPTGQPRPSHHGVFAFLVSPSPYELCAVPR

## CCS(=O)(=O)Nc1cccc(-c2cc(=O)n(-c3cc(Cl)cc(Cl)c3)nc2C)c1
Androgen receptor
  IC50: 13.2 µM
LNCaP
  IC50: 22.9 µM

## CCS(=O)(=O)Nc1cccc(-c2cc(=O)n(-c3ccc(F)c(Cl)c3)nc2C)c1
Androgen receptor
  IC50: 5.07 µM
LNCaP
  IC50: 26.7 µM

## CCS(=O)(=O)Nc1cccc(-c2cc(=O)n(-c3ccc4ccccc4c3)nc2C)c1
Androgen receptor
  IC50: 9.76 µM
LNCaP
  IC50: 18.3 µM

## CCS(=O)(=O)Nc1cccc(-c2cc(=O)n(-c3ccc(C#N)cc3)nc2C)c1
Androgen receptor
  IC50: 6.26 µM
LNCaP
  IC50: 39 µM

## CC(O)(CS(=O)(=O)c1ccc(F)cc1)C(=O)Nc1ccc(C#N)c(C(F)(F)F)c1 (centres undefined) [BICALUTAMIDE]
LNCaP
  IC50: 23.8 µM

## CCS(=O)(=O)Nc1cccc(-c2cc(=O)n(-c3ccc(Cl)c(Cl)c3)nc2C)c1
[1]
  bioavailability: 102%
[2]
  MRT: 34.9 h
[3]
  MRT: 26.9 h
[4]
  Vd: 2.25 L/kg
[5]
  clearance: 1.41 mL/min/kg
[6]
  AUC(0-inf): 30500 ng·h/mL
[7]
  AUC(0-inf): 29800 ng·h/mL
[8]
  AUC(0-t) at 72 h: 26800 ng·h/mL
[9]
  AUC(0-t) at 72 h: 27500 ng·h/mL
[10]
  half-life: 21.6 h
[11]
  half-life: 19.2 h
[12]
  Cmax: 767 ng/mL
[13]
  Tmax: 10.3 h
CYP2D6
  inhibition at 10 µM: 0%
CYP3A4
  inhibition at 20 min, 10 µM: 6.7%
[14]
  permeability: permeable
[15]
  logP: 3.82
Androgen receptor
  IC50: 2.65 µM
LNCaP
  IC50: 11.6 µM
[16]
  remaining at 1 h: > 99%
